Experimental data of several laboratories.
Lines come from different studies, so protocols differ.
CDK4: Cyclin-dependent kinase 4 (CDK4, Homo sapiens, UniProt P11802)
CDK4 with cyclin D1: Cyclin-dependent kinase 4, with cyclin D1 (CDK4, Homo sapiens, UniProt P11802)
CDK4 with cyclin D3: Cyclin-dependent kinase 4, with cyclin D3 (CDK4, Homo sapiens, UniProt P11802)

For O=C(NCC1CCOCC1)c1n[nH]cc1NC(=O)c1c(F)cccc1F, the remaining binding was 92% (CDK4; binding; competition with immobilised ligand; 1 µM).
With COc1ccnn2ncc(-c3ccnc(N(C)C)n3)c12 the remaining binding was 95% (CDK4; binding; 1 µM).
Cc1cc(NC(=O)c2cccc(S(F)(F)(F)(F)F)c2)cc(-n2ccn3nc(-c4cccnc4)cc23)c1 gave a remaining binding of 79.3% (CDK4; cell-free assay; competition with immobilised ligand; 1 µM).
O=C(NCCCN1CCOCC1)c1ccc(Nc2nccc(-c3cc4ccccc4s3)n2)cc1 gave a remaining binding of 83% (CDK4 with cyclin D1; binding; competition with immobilised ligand; 1 µM).
For COc1cnc(Nc2cccc(S(N)(=O)=O)c2)nc1N1CCN(c2ccccc2)C(=O)C1, the remaining binding was 87% (CDK4 with cyclin D3; binding; competition with immobilised ligand; 1 µM).
The remaining binding of O=C(O)[C@@H]1[C@@H](Cn2nnc3ccccc3c2=O)CC[C@H]1C(=O)c1ccc(OCCC2CCOCC2)cc1 is reported as 83% (CDK4 with cyclin D3; cell-free assay; competition with immobilised ligand; 1 µM).
The remaining binding of CN(CCCC(F)(F)F)c1nccc(-c2cnn3ncccc23)n1 is reported as 61% (CDK4 with cyclin D1; binding; 1 µM).
O=C(NCCCN1CCOCC1)c1ccc(Nc2ncc(Cl)c(-c3ccc(Cl)s3)n2)cc1 gave a remaining binding of 0.5% (CDK4 with cyclin D1; binding; competition with immobilised ligand; 1 µM).
For CN(C)CC#Cc1ccc(OCCCc2sc(N3CCc4cccc(C(=O)Nc5nc6ccccc6s5)c4C3)nc2C(=O)O)c(F)c1, the remaining binding was 100% (CDK4 with cyclin D3; cell-free assay; competition with immobilised ligand; 1 µM).
C[C@@H](c1ccc(-n2cnc3c(N)ncnc32)cc1)N1CCc2nn(C)c(Cc3ccccc3)c2C1=O gave a remaining binding of 68% (CDK4 with cyclin D3; binding; competition with immobilised ligand; 0.1 µM).
The remaining binding of O=C(c1ccc(Nc2ncc(Cl)c(-c3cc4ccccc4s3)n2)cc1)N1CCC(N2CCCC2)CC1 is reported as 3.6% (CDK4 with cyclin D1; binding; competition with immobilised ligand; 1 µM).
CC(=O)N1CCC(c2ccc(C(=O)NC3=NCCN3)cc2C(F)(F)F)CC1 has a remaining binding of 94% (CDK4 with cyclin D1; cell-free assay; competition with immobilised ligand; 1 µM).
With FC(F)(F)Oc1cccc(-c2cnc3ccc(-c4ccncc4)nn23)c1 the remaining binding was 46% (CDK4 with cyclin D1; cell-free assay; competition with immobilised ligand; 5 µM).
N[C@@H]1CCN(c2nccc(-c3cnn4ncccc34)n2)C1 has a remaining binding of 100% (CDK4 with cyclin D3; binding; 1 µM).
With CS(=O)(=O)NCC[C@H](NC(=O)c1cncc2c1cnn2-c1ccc(F)cc1)c1ccnc(S(C)(=O)=O)c1 the remaining binding was 100% (CDK4 with cyclin D1; cell-free assay; competition with immobilised ligand; 1 µM).
CN(C)c1nccc(-c2cnc3ncccn23)n1 has a remaining binding of 51% (CDK4 with cyclin D1; binding; 1 µM).
O=C(Nc1cnc(Oc2ccc(F)cc2)nc1)N1CCc2ncccc2[C@@H]1c1ccc(F)cc1 has a remaining binding of 100% (CDK4 with cyclin D1; cell-free assay; competition with immobilised ligand; 1 µM).
With C[C@@H]1CCN(c2nccc(-c3cnn4ncccc34)n2)C1 the remaining binding was 79% (CDK4; binding; 1 µM).
c1cncc(-c2cccc(Nc3nccc(NC4CCCCC4)n3)c2)c1 gave a remaining binding of 100% (CDK4; binding; competition with immobilised ligand; 10 µM).
